Screens deposited in PubChem BioAssay by several laboratories.
Rows were chosen to be rich in hits. Some 8.7% of all compounds tested hit in one or more screens of this group.
E coli WT exp = growth inhibitors of E. coli BW25113 wild type; OD600 absorbance; growth inhibition, % at 100 µM; 98,000 tested, 0.15% active;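 active means growth inhibition above about 50% at one test dose, limit read from the data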;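 further: growth measured after 20 h incubation at 37 °C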
PostGolgi ctrl = yeast control strain growth, post-Golgi counter-screen; inhibition, % at 10 µM; efflux-deficient yeast background strain, growth absorbance A615, 16 h; 98,000 tested, 5% active; AID 738
Pyk2 oligo antag = blocks oligomerization of human Pyk2 in cells. Q14289. Q293 cells, Pyk2 FERM NanoBiT luminescence; stronger effect = lower value. 99,000 tested, 0.83% active. AID 1347419. z-score (the deposit names both 25 µM and 10 µM);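 active means Z-score of -3 or lower, scaled per plate to the spread of control and sample wells; inactive means z-score above -3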;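 further: negative z-score means lost luminescence so less FERM oligomerization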
Ecoli tolC = blocks growth of E. coli BW25113 tolC mutant; AID 573; OD615; growth inhibition, % at 10 µM (by protocol); 65,000 tested, 2.2% active;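 active means growth inhibition at or above a cutoff equal to the mean over every tested compound plus 3 SD, cut at about 60% in these data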;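 further: growth measured after 20 h incubation at 37 °C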
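Test system: tolC-deleted E. coli BW25113 | Medium: LB with kanamycin 50 µg/mL | Compound dosing: Single concentration, 10 µM final per compound | Schedule: 37 °C, 20 h exposure | Measured by: OD at 615 nm | Evaluation: Percent growth inhibition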
PostGolgi yeast = growth inhibition of a yeast mutant, post-Golgi transport screen; post-Golgi transport phenotypic cell assay; inhibition, % at 10 µM; 98,000 tested, 0.9% active; AID 739;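 further: yeast cells grown in 1536-well plates; yeast grown about 18 h at 30C before absorbance read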
Cav3 T inh = inhibitors of human Cav3.2 T-type calcium channel | B-score at 10 µM | O95180 | Cav3.2-expressing cells, Fluo-4 calcium fluorescence FDSS; stronger effect = lower value | 100,000 tested, 4% active | AID 449739;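 active means single-dose well whose peak fluorescence ratio is a statistical outlier from its plate by either plate-standardised score or position-corrected B-score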
Starred values were filed as active, the others as inactive; . = not tested or not shown. Unless noted, no stated cut-off is given here; in the data, active means inhibition above about 30%; inactive means the rest.

SMILES	E coli WT exp	PostGolgi ctrl	Pyk2 oligo antag	Ecoli tolC	PostGolgi yeast	Cav3 T inh
CCc1ccc(-c2cc(C(=O)Nc3c(C)n(C)n(-c4ccccc4)c3=O)c3ccccc3n2)s1	-9	21	-0.67	.	-6	-4.3*
COc1ccc(Br)cc1C(=O)Nc1cccc(C)c1	-4	8	-0.41	.	-3	0.21
CC(Sc1cccc(C(F)(F)F)c1)C(=O)NC(N)=O (stereo not drawn)	.	.	1.7	0	.	0.34
Cc1cc(C)c(C#N)c(SCC(=O)N2CCCCC2)n1	-3	13	1.2	-4	-8	1.5
Cc1ccc(SCCNS(=O)(=O)c2ccc(F)cc2)cc1	-6	48*	0.59	10	-4	-8.7*
CCOC(=O)C1(CCSC)NC(c2ccco2)C2C(=O)N(C)C(=O)C21 (stereo not drawn)	5	2	-0.07	-21	-6	2.4
O=C(c1cc(-c2cccnc2)nc2ccc(Br)cc12)N1CCC2(CC1)OCCO2	.	.	.	-14	.	.
O=C(Nn1cnnc1)c1cc(-c2ccccn2)nc2ccccc12	7	1	-0.14	-11	10	-1.4
CCN(CC)CCC(=O)Nc1ccc2c(c1)N(C(=O)CN(CC)CC)c1ccccc1CC2	3	17	-0.37	.	5	0.11
Cn1c(N2CCN(C(=O)NCc3ccccc3)CC2)nc2ccccc21	-4	5	0.39	-6	-16	-0.037
Cc1cccc2cc3c(N)c(C(=O)Nc4ccc(N5CCOCC5)cc4)sc3nc12	-9	41*	-3.4*	.	-1	-2.9
Cc1ccc(CNC(=O)C2CCC(=O)N2C2CCCCC2)cc1 (stereo not drawn)	2	1	0.6	-20	1	0.018
COc1ccc(OC)c(N(CC(=O)N2CCc3ccccc3C2)S(C)(=O)=O)c1	7	4	-0.38	.	1	-0.0017
Cc1cc(C)nc(SCc2nnc(SCc3ccccc3Cl)o2)n1	-2	17	-1.8	8	9	-6.2*
COc1ccccc1-n1c(SCC(=O)NC(C)(C)C)nc(O)cc1=O	-1	5	0.01	-7	2	1.3
N#Cc1ccc(CSc2nnc(-c3cccs3)n2-c2ccccc2)cc1	-26	43*	-2.7	74*	-5	-5.8*
COC(=O)c1cc2cc(NS(=O)(=O)c3ccc(C)cc3)ccc2s1	-5	52*	-0.47	.	-11	0.022
COc1ccc(S(=O)(=O)N2CCN(c3ccc4nnc(-c5ccc(F)cc5)n4n3)CC2)cc1	1	20	.	22	-2	0.015
CC(C)CCNc1nc2c(c(=O)n(Cc3cccc(F)c3)c(=O)n2C)n1C	9	41*	-1.5	42	0	-3.9
COc1cc(N)c(Cl)cc1NC(=O)c1ccccc1	3	39*	-0.15	-5	8	-0.052
CCC(c1nnnn1Cc1cccs1)N1CCN(C2CCCC2)CC1 (stereo not drawn)	-3	26	-0.18	-18	-1	-0.41
O=C(Nc1ccc(Cl)c([N+](=O)[O-])c1)c1cnccn1	.	.	4.7	.	.	.
CCOc1cccc(C(=O)Nc2ccc3oc(Cc4ccc(Cl)cc4)nc3c2)c1	-7	7	0.87	.	-4	-2.4
O=C(CCN1CCC(c2ccccc2)C1)c1cccs1 (stereo not drawn)	-3	39*	1.7	-17	3	0.75
O=C(c1ccc(S(=O)(=O)N2CCCCC2)cc1)c1nnc(-c2ccc(Cl)cc2)o1	-6	-3	-0.23	11	-6	0.77
SMILES	E coli WT exp	PostGolgi ctrl	Pyk2 oligo antag	Ecoli tolC	PostGolgi yeast	Cav3 T inh
COc1ccc(S(=O)(=O)NCCC(C)C)cc1C	4	11	-1.5	.	8	-0.48
NC(=O)C1(N2CCCCC2)CCN(Cc2ccc(F)cc2)CC1	-2	4	2.2	.	6	-4.2*
CCOC(=O)Cc1csc(NC(=O)CCCN2C(=O)c3ccccc3C2=O)n1	-3	6	1.1	.	-8	0.73
Cc1cccc(-n2c(SCc3cc(=O)n4ccsc4n3)nc3ccccc32)c1	-10	33*	-1.7	15	5	.
C=CCn1c(COc2ccccc2F)nnc1SCC(=O)c1c[nH]c2ccccc12	.	.	-1	.	.	.
Cc1ccc2nc(/C(C#N)=C\c3ccc(N4CCOCC4)o3)[nH]c2c1	.	.	0.19	.	.	-5*
O=C1c2ccccc2S(=O)(=O)N1CCOc1ccc(F)cc1	0	-2	-1.2	13	0	-1.6
O=C(c1ccccc1/S(=N/S(=O)(=O)c1ccccc1)N1CCOCC1)N1CCOCC1 (stereo not drawn)	-1	10	1.8	-25	7	0.058
COCCn1c(Cc2ccccc2)nnc1SCC(=O)Nc1cc(C)on1	3	43*	-0.12	8	4	-1.3
O=C1c2ccccc2C(=O)c2c1oc(C(F)(F)F)c2C(=O)c1ccccc1	-8	56*	-2.9	.	104*	.
CN1CCN(C(=S)NCCc2ccccc2)CC1	7	-2	1.4	.	11	0.46
COc1ccc(C(=O)Nc2ccc(S(=O)(=O)N3CCc4ccccc43)cc2)cc1	.	.	-3.1*	.	.	-3.6
Cc1ccc(-n2nnnc2C(Cl)(Cl)c2nnnn2-c2ccc(C)cc2)cc1	-2	100*	-0.61	.	108*	0.66
C=CCSC1=C(C#N)C2(CCCCC2)C(C#N)C(=O)N1 (stereo not drawn)	0	5	-0.28	3	-6	-0.034
COC(/C=C/Nc1ccc(OC)cc1)=C(C#N)C#N	1	31*	-0.34	.	0	-2.8
O=c1c2ccccc2c(C=NCCc2ccccc2)c(O)n1Cc1ccccc1	-18	10	-0.81	.	11	-3.9*
Clc1cccc(Cl)c1Cn1cnc2c(N3CCCCCC3)ncnc21	-8	34*	-3.4*	42	1	-0.24
CCC(CC)C(=O)Nc1cccc(/C(C)=N/NC(=O)c2ccccc2Cl)c1	8	-1	-0.41	.	8	-0.77
Cc1nc(C)n(C(C)CC(=O)O)n1 (stereo not drawn)	3	3	0.59	-25	1	-0.031
CCn1c(-c2cc3c(C(F)(F)F)nn(C)c3s2)n[nH]c1=S	-5	41*	0.73	.	4	0.32
Clc1ccc(/C=C/c2nc3ccccc3[nH]2)cc1	-1	14	-0.55	.	4	-0.053
Cc1ccc(N(CC(=O)Nc2ccccc2C(=O)NCc2ccco2)S(=O)(=O)c2ccccc2)cc1C	-13	17	-1.8	.	-5	-6*
O=C(COc1ccc(S(=O)(=O)NC2CCCCC2)cc1)NC1CCCCC1	.	.	2.6	.	.	-3.3
CCOC(=O)C1=C(C)NC(=O)NC1c1ccccc1Cl (stereo not drawn)	2	9	-1	-5	-10	-0.065
O=C(c1ccco1)N(CC1CCCO1)c1nc(-c2ccccc2)cs1 (stereo not drawn)	-11	21	-2	44	0	-3.1*
CCCCCCN1C(=O)C(O)=C(C(C)=O)C1c1ccc(Cl)cc1 (stereo not drawn)	8	29	-0.39	47	3	-7.8*
